Test results reported in ChEMBL document CHEMBL2176952, “Anticancer activity and cellular repression of c-MYC by the G-quadruplex-stabilizing 11-piperazinylquindoline is not dependent on direct targeting of the G-quadruplex in the c-MYC promoter” (J Med Chem, 2012).
pIC50: −log10 of the molar value. Values belong to the compound of their own block, whether it stands above or below them. Activity calls are given as the source filed them. The calls are words filed in the database; no cut-off is given here.

Columns and labels:
Nucleic Acid [1] = assay: Thermal stability of c-MYC G-quadruplex DNA assessed as change in melting temperature at DNA:compound ratio 1:1 by spectropolarimeter analysis; type: nucleic-acid assay
In short: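 c-MYC G-quadruplex at 5 μM in 50 mM Tris-HCl pH 7.4, held 10 min at 25 °C, heated 10 min at 95 °C and air-cooled over ~30 min. Compound then added at 1 equivalent. Melting followed by CD spectropolarimetry; ΔTm = Tm with compound minus Tm of control.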

HCT-116 [2] = assay: Cytotoxicity against human HCT116 cells after 96 hrs by MTS assay; type: functional, cell-based; conditions: HCT-116, 96 h
In short: (§1)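 MTS viability after 96 h exposure. HCT-116 grown in DMEM, Raji in RPMI-1640, each with 10% FBS and penicillin/streptomycin at 37 °C, 5% CO2, kept in exponential growth. Compound spanned a 5–6 log range in 0.5 log steps. IC50 from non-linear regression; biological triplicates.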

Raji = assay: Cytotoxicity against human Raji cells after 96 hrs by MTS assay; type: functional, cell-based; in short: as §1
Nucleic Acid [3] = assay: Binding affinity to c-MYC G-quadruplex DNA at 2 uM after 48 hrs by competition dialysis method; type: nucleic-acid assay
In short: (§2)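 DNA at 75 μM in 50 mM Tris-HCl with 25 mM KCl. Duplexes annealed by heating to 95 °C then slow cooling at 1 °C/min. G-quadruplexes formed by 95 °C for 10 min with rapid air cooling, topology checked by CD. Dialysed 48 h in a cold room against BPES with 25 mM KCl and 2 μM compound. Bound compound measured by UV absorbance against a standard curve, expressed per binding site. Run in duplicate.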

Nucleic Acid [4] = assay: Binding affinity to dGdC DNA at 2 uM after 48 hrs by competition dialysis method; type: nucleic-acid assay; in short: as §2
Nucleic Acid [5] = assay: Binding affinity to dAdT DNA at 2 uM after 48 hrs by competition dialysis method; type: nucleic-acid assay; in short: as §2
Nucleic Acid [6] = assay: Binding affinity to c-MYC G-quadruplex DNA in human HCT116 cells assessed as decrease in c-MYC mRNA expression at 23 uM from 6 to 48 hrs by RT-PCR analysis; type: cell-based; conditions: HCT-116
Nucleic Acid [7] = assay: Binding affinity to HIF1alpha G-quadruplex DNA in human HCT116 cells assessed as change in HIF1alpha mRNA expression at 23 uM up to 48 hrs by RT-PCR analysis; type: cell-based; conditions: HCT-116
Nucleic Acid [8] = assay: Binding affinity to HIF1alpha G-quadruplex DNA in human HCT116 cells assessed as change in HIF1alpha mRNA expression at 31 uM up to 48 hrs by RT-PCR analysis; type: cell-based; conditions: HCT-116
Nucleic Acid [9] = assay: Binding affinity to hTERT G-quadruplex DNA in human HCT116 cells assessed as downregulation of hTERT mRNA expression at 23 uM by RT-PCR analysis; type: cell-based; conditions: HCT-116, TDE = time-dependent effect
Nucleic Acid [10] = assay: Binding affinity to PDGFRbeta G-quadruplex DNA in human HCT116 cells assessed as change in PDGFRbeta mRNA expression at 23 uM up to 48 hrs by RT-PCR analysis; type: cell-based; conditions: HCT-116
Nucleic Acid [11] = assay: Binding affinity to VEGFA G-quadruplex DNA in human HCT116 cells assessed as change in VEGFA mRNA expression at 23 uM up to 48 hrs by RT-PCR analysis; type: cell-based; conditions: HCT-116
Nucleic Acid [12] = assay: Decrease of c-MYC G-quadruplex DNA-mediated c-MYC expression in exon1 in human CA46 cells at 19.4 uM at 24 hrs by exon-specific assay; type: cell-based
Nucleic Acid [13] = assay: Decrease of c-MYC G-quadruplex DNA-mediated c-MYC expression in exon1 in human CA46 cells at 19.4 uM at 48 hrs by exon-specific assay; type: cell-based
Nucleic Acid [14] = assay: Decrease of c-MYC G-quadruplex DNA-mediated c-MYC expression in exon1 in human CA46 cells at 19.4 uM at 6 hrs by exon-specific assay; type: cell-based
HCT-116 [15] = assay: Cytotoxicity against human HCT116 cells after 24 hrs by MTS assay; type: functional, cell-based; conditions: HCT-116, 24 h
CA46 = assay: Cytotoxicity against human CA46 cells after 24 hrs by MTS assay; type: functional, cell-based; conditions: CA46, 24 h
Nucleic Acid [16] = assay: Binding affinity to HIF1alpha G-quadruplex DNA at 2 uM after 48 hrs by competition dialysis method; type: nucleic-acid assay; in short: as §2
Nucleic Acid [17] = assay: Binding affinity to hTERT G-quadruplex DNA at 2 uM after 48 hrs by competition dialysis method; type: nucleic-acid assay; in short: as §2
Nucleic Acid [18] = assay: Binding affinity to PDGFRbeta G-quadruplex DNA at 2 uM after 48 hrs by competition dialysis method; type: nucleic-acid assay; in short: as §2
Nucleic Acid [19] = assay: Binding affinity to c-MYC G-quadruplex DNA in human HCT116 cells assessed as decrease in c-MYC mRNA expression at 31 uM at 6 hrs by RT-PCR analysis; type: cell-based; conditions: HCT-116
Nucleic Acid [20] = assay: Binding affinity to c-MYC G-quadruplex DNA in human HCT116 cells assessed as decrease in c-MYC mRNA expression at 31 uM at 48 hrs by RT-PCR analysis; type: cell-based; conditions: HCT-116
Nucleic Acid [21] = assay: Binding affinity to hTERT G-quadruplex DNA in human HCT116 cells assessed as downregulation of hTERT mRNA expression at 31 uM at 6 hrs by RT-PCR analysis; type: cell-based; conditions: HCT-116
Nucleic Acid [22] = assay: Binding affinity to hTERT G-quadruplex DNA in human HCT116 cells assessed as downregulation of hTERT mRNA expression at 31 uM at 24 hrs by RT-PCR analysis; type: cell-based; conditions: HCT-116
Nucleic Acid [23] = assay: Binding affinity to hTERT G-quadruplex DNA in human HCT116 cells assessed as downregulation of hTERT mRNA expression at 31 uM at 48 hrs by RT-PCR analysis; type: cell-based; conditions: HCT-116
Nucleic Acid [24] = assay: Binding affinity to PDGFRbeta G-quadruplex DNA in human HCT116 cells assessed as downregulation of PDGFRbeta mRNA expression at 31 uM at 6 hrs by RT-PCR analysis; type: cell-based; conditions: HCT-116
Nucleic Acid [25] = assay: Binding affinity to PDGFRbeta G-quadruplex DNA in human HCT116 cells assessed as downregulation of PDGFRbeta mRNA expression at 31 uM at 24 hrs by RT-PCR analysis; type: cell-based; conditions: HCT-116
Nucleic Acid [26] = assay: Binding affinity to PDGFRbeta G-quadruplex DNA in human HCT116 cells assessed as downregulation of PDGFRbeta mRNA expression at 31 uM at 48 hrs by RT-PCR analysis; type: cell-based; conditions: HCT-116
HCT-116 [27] = assay: Increase in VEGFA G-quadruplex DNA expression in human HCT116 cells by qPCR analysis; type: functional, cell-based
Nucleic Acid [28] = assay: Decrease of c-MYC G-quadruplex DNA-mediated c-MYC expression in exon1 in human CA46 cells at 2.8 uM at 24 hrs by exon-specific assay; type: cell-based
Nucleic Acid [29] = assay: Decrease of c-MYC G-quadruplex DNA-mediated c-MYC expression in exon1 in human CA46 cells at 2.8 uM at 48 hrs by exon-specific assay; type: cell-based
Nucleic Acid [30] = assay: Decrease of c-MYC G-quadruplex DNA-mediated c-MYC expression in exon1 in human CA46 cells at 2.8 uM at 6 hrs by exon-specific assay; type: cell-based

ΔTm (Nucleic Acid [1]): 1.3 °C
Compound: OCCCN1CCN(c2c3ccccc3nc3c2[nH]c2ccccc23)CC1
pIC50 (HCT-116 [2]): 5.62 | pIC50 (Raji): < 4.00

ΔTm (Nucleic Acid [1]): 11.4 °C
Compound: CN(C)CCCN1CCN(c2c3ccccc3nc3c2[nH]c2ccccc23)CC1
pIC50 (HCT-116 [2]): 6.05 | pIC50 (Raji): 4.93

ΔTm (Nucleic Acid [1]): 8.6 °C
Compound: CN(C)CCN1CCN(c2c3cc(-c4ccncc4)ccc3nc3c2[nH]c2ccccc23)CC1
pIC50 (HCT-116 [2]): 4.68 | pIC50 (Raji): 4.35

ΔTm (Nucleic Acid [1]): 6.3 °C
Compound: COCCCN1CCN(c2c3ccccc3nc3c2[nH]c2ccccc23)CC1
pIC50 (HCT-116 [2]): 5.20 | pIC50 (Raji): 4.67

ΔTm (Nucleic Acid [1]): 1.9 °C
Compound: c1ccc2c(-c3ccc(CCN4CCOCC4)cc3)c3[nH]c4ccccc4c3nc2c1
pIC50 (HCT-116 [2]): < 4.00 | pIC50 (Raji): < 4.00

ΔTm (Nucleic Acid [1]): 2.8 °C
Compound: CN(C)CCCn1c2ccccc2c2nc3ccccc3c(N3CCN(C)CC3)c21
pIC50 (HCT-116 [2]): 5.53 | pIC50 (Raji): 5.15

ΔTm (Nucleic Acid [1]): 10.3 °C
Compound: CCN(CC)CCN1CCN(c2c3ccccc3nc3c2[nH]c2ccccc23)CC1
pIC50 (HCT-116 [2]): 5.47 | pIC50 (Raji): 4.59

ΔTm (Nucleic Acid [1]): 6.7 °C | Activity (Nucleic Acid [3]): Active | Activity (Nucleic Acid [4]): Active | Activity (Nucleic Acid [5]): Active
Compound: CN(C)CCN1CCN(c2c3ccccc3nc3c2[nH]c2ccccc23)CC1
pIC50 (HCT-116 [2]): 6.01 | pIC50 (Raji): 5.63 | Activity (Nucleic Acid [6]): Active | Activity (Nucleic Acid [7]): inactive | Activity (Nucleic Acid [8]): inactive | Activity (Nucleic Acid [9]): tde | Activity (Nucleic Acid [10]): Active | Activity (Nucleic Acid [11]): Active | Activity (Nucleic Acid [12]): inactive | Activity (Nucleic Acid [13]): inactive | Activity (Nucleic Acid [14]): inactive | pIC50 (HCT-116 [15]): 4.64 | pIC50 (CA46): 4.71

ΔTm (Nucleic Acid [1]): 6.7 °C
Compound: c1ccc2c(N3CCNCC3)c3[nH]c4ccccc4c3nc2c1
pIC50 (HCT-116 [2]): 5.37 | pIC50 (Raji): 4.47

ΔTm (Nucleic Acid [1]): 13.1 °C
Compound: CN(C)CCN1CCN(c2c3cc(-c4ccc(CCN5CCOCC5)cc4)ccc3nc3c2[nH]c2ccccc23)CC1
pIC50 (HCT-116 [2]): 5.42 | pIC50 (Raji): 4.97

ΔTm (Nucleic Acid [1]): 6.5 °C
Compound: CN(C)CCN1CCN(c2c3cc(-c4ccc(F)c(F)c4)ccc3nc3c2[nH]c2ccccc23)CC1
pIC50 (HCT-116 [2]): 5.43 | pIC50 (Raji): 5.24

ΔTm (Nucleic Acid [1]): 3 °C
Compound: CN1CCN(c2c3ccccc3nc3c2[nH]c2ccccc23)CC1
pIC50 (HCT-116 [2]): 5.46 | pIC50 (Raji): 5.26

ΔTm (Nucleic Acid [1]): 5.2 °C
Compound: CCN(CC)CCNc1c2ccccc2nc2c1[nH]c1ccccc12
pIC50 (HCT-116 [2]): 6.96 | pIC50 (Raji): 6.15 | pIC50 (CA46): 5.00

ΔTm (Nucleic Acid [1]): 5.9 °C
Compound: c1ccc2c(N3CCN(CCN4CCOCC4)CC3)c3[nH]c4ccccc4c3nc2c1
pIC50 (HCT-116 [2]): 5.04 | pIC50 (Raji): 4.28

ΔTm (Nucleic Acid [1]): 16.5 °C | Activity (Nucleic Acid [16]): Active | Activity (Nucleic Acid [17]): Active | Activity (Nucleic Acid [18]): Active | Activity (Nucleic Acid [4]): Active | Activity (Nucleic Acid [5]): Active
Compound: CN(C)CCCn1c2ccccc2c2nc3ccccc3c(N3CCN(CCN(C)C)CC3)c21
pIC50 (HCT-116 [2]): 5.47 | pIC50 (Raji): 5.51 | Activity (Nucleic Acid [19]): Active | Activity (Nucleic Acid [20]): inactive | Activity (Nucleic Acid [7]): inactive | Activity (Nucleic Acid [8]): inactive | Activity (Nucleic Acid [21]): Active | Activity (Nucleic Acid [22]): Active | Activity (Nucleic Acid [23]): inactive | Activity (Nucleic Acid [24]): Active | Activity (Nucleic Acid [25]): Active | Activity (Nucleic Acid [26]): inactive | Activity (HCT-116 [27]): Active | Activity (Nucleic Acid [28]): inactive | Activity (Nucleic Acid [29]): inactive | Activity (Nucleic Acid [30]): inactive | pIC50 (HCT-116 [15]): 4.51 | pIC50 (CA46): 5.55

ΔTm (Nucleic Acid [1]): 8.8 °C
Compound: c1ccc2c(N3CCN(CCN4CCCCC4)CC3)c3[nH]c4ccccc4c3nc2c1
pIC50 (HCT-116 [2]): 6.30 | pIC50 (Raji): 4.25
